Experiments:
[1] = system: Aβ peptide variants in PS1 mutant-expressing cell lines; details: cited from earlier work
[2] = system: Notch 1 receptor (NΔE) proteolysis, NICD; experiment: Cell-based Notch proteolytic processing assay; design: species or system human; details: H4-APP751/NΔE cells, 24 h; lowest concentration tested
How it was run: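 H4 human neuroglioma cells stably overexpressing human APP751 were transfected with Myc-tagged NΔE Notch and treated for a further 24 h with serially diluted test compound, DMSO vehicle, or a dipeptidic γ-secretase inhibitor as positive control. Concentrations ranged up to 30 μM. Cells were harvested 48 h post-transfection. Lysates were Western blotted with anti-Myc for NΔE/NICD, an APP C-terminal antibody for holo-APP, C99 and C83, and anti-β-actin as loading control.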

Compound: COc1cc(/C=C2\CCCN([C@@H](C)c3ccc(F)cc3)C2=O)ccc1-n1cnc(C)c1 [Eisai]
- effects on Aβ38 and Aβ42 in PS1 mutant cell lines [1]: behaved like the “TorreyPines” compound

Compound: CC(C)CC[C@H](c1ccc(Cl)cc1)N1CC[C@@H](CC(=O)O)C[C@H]1c1ccc(C(F)(F)F)cc1 [GSM-1]
- effect on Aβ peptide variants, G384A PS1 mutant ([1]; G384A PS1 mutant): effectively lowered Aβ42, Aβ40, and Aβ37
- effect on Aβ38 levels, PS1 mutants L166P and N135S ([1]; PS1 mutants L166P and N135S): increases in Aβ38 levels
- inhibition of Aβ42, PS1 mutants L166P and N135S ([1]; PS1 mutants L166P and N135S): resistant

Compound: C[C@H](NC(=O)Cc1cc(F)cc(F)c1)C(=O)NC(C(=O)OC(C)(C)C)c1ccccc1 (stereo partly drawn) [DAPT, N-[N-(3,5-difluorophenacetyl)-L-alanyl]-S-phenylglycine tert-butyl ester]
- concentration at which inhibition of NICD occurred [2]: ≤ 300 nM

From PMC3929337 (Biochemistry, 2014)
